Broadly, the IC50 is the midpoint of a concentration-inhibition curve.

Each structure is given as a SMILES string.

This is an account of results in publication PMC3143825 (Bioorganic & medicinal chemistry, 2011).

Experiment [1] deals with Hsp90 from SKBr3 cellular extracts. Description: Fluorescence polarization. It counts as binding. The settings on record: for IC50: read-out: IC50, binding affinity for Hsp90, Hsp90 from SKBr3 cellular extracts, displacement of GM-cy3B (6 nM), 4°C, 24 h. For orientation: In fluorescence polarisation assays a small probe gives low polarisation when free and higher when bound to something large.

The target in experiment [2] is Cell surface Hsp90 in MV4-11 leukemia cells (Homo sapiens, UniProt P07900). Description: Flow cytometry detection of cell surface Hsp90. It counts as cell-based. Particulars: MV4-11 cells, 2 h at 37°C, SA-PE staining; D-biotin as control. A general note: Flow cytometry measures light scatter and fluorescence of single cells or particles in a stream.
The subject of experiment [3] is c-Kit and IGF-IR in MDA-MB-468 cells. The format is cell-based. Particulars: 5 μM, 24 h. In short, it runs like this:
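MDA-MB-468 breast cancer cells kept in DME/F12 with 10% FBS, 1% L-glutamine and 1% penicillin/streptomycin at 37°C under 5% CO₂. Grown to 60–70% confluence, then exposed to test compound for 24 h. Lysed in 50 mM Tris pH 7.4, 150 mM NaCl, 1% NP-40. 10–50 μg protein run on SDS-PAGE and blotted to nitrocellulose. Probed with anti-IGF-IR (1:1000) and anti-c-Kit (1:200), then HRP secondary (1:3000), with ECL detection.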

With `Nc1ncnc2c1nc(Sc1cc3c(cc1I)OCO3)n2CCCNCCOCCOCCOCCNC(=O)CCCC[C@@H]1SC[C@@H]2NC(=O)N[C@@H]21` [Compound 7], in experiment [1], the IC50 turned out to be 67.1 nM. Besides, in experiment [2], the “detection of cell surface Hsp90” value is on record as “can detect Hsp90 expression on the surface of leukemia cells”.
Take `CCNC(=O)c1noc(-c2cc(C(C)C)c(O)cc2O)c1-c1ccc(CNCCCCCCN)cc1` [Compound 10, 4-(4-((6-Aminohexylamino)methyl)phenyl)-5-(2,4-dihydroxy-5-isopropylphenyl)-N-ethylisoxazole-3-carboxamide]: the concentration for half-maximal inhibition (IC50) in experiment [1] came to 7 nM.
In the case of `CC1(C)CC(=O)c2c(C(F)(F)F)nn(-c3ccc(C(N)=O)c(N[C@H]4CC[C@H](N)CC4)c3)c2C1` [Compound 18, 2-(trans-4-Aminocyclohexylamino)-4-(6,6-dimethyl-4-oxo-3-(trifluoromethyl)-4,5,6,7-tetrahydro-1H-indazol-1-yl)benzamide], the “fold loss in potency as compared to SNX-2112” value in experiment [1] (FP assay, SKBr3 extract) is on record as approximately 14 fold. Also, the IC50 in experiment [1] stood at 210 nM.
For the molecule `CC1(C)CC(=O)c2c(C(F)(F)F)nn(-c3ccc(C(N)=O)c(N[C@H]4CC[C@H](NC(=O)CCCCCN)CC4)c3)c2C1` [Compound 20, 2-(trans-4-(6-Aminohexanamido)cyclohexylamino)-4-(6,6-dimethyl-4-oxo-3-(trifluoromethyl)-4,5,6,7-tetrahydro-1H-indazol-1-yl)benzamide], the IC50 in experiment [1] is 24.7 nM.
As for `CCNC(=O)c1noc(-c2cc(C(C)C)c(O)cc2O)c1-c1ccc(CN2CCOCC2)cc1` [NVP-AUY922, reference compound], the IC50 in experiment [1] amounted to 4.1 nM.
Take `CC(C)NCCCn1c(Sc2cc3c(cc2I)OCO3)nc2c(N)ncnc21` [PU-H71, reference compound]: the “steady-state levels of c-Kit and IGF-IR” value in experiment [3] is “reduction in the steady-state levels”. The IC50 in experiment [1] came to 22.4 nM.
